# UPR XBP1 act: activators of adaptive XBP1 UPR arm, primary screen, cell-based, CHO-XBP1 luciferase reporter, luminescence, uHTS | IRE1-XBP1 UPR activation; percent of tunicamycin response, DMSO as zero | activation, % at 20 µM | 0.33% of 330,000 active;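 active = versus positive control, 20 µM dose yields 30% or more activation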;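 also: 100% = tunicamycin at 10 µg/mL and 0% = DMSO only wells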
#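 Signal: luciferase luminescence; Assay system: CHO-XBP1 luciferase reporter cells; Amount: one thousand reporter cells per well; Dosing: 20 µM single concentration, DMSO 1%; Benchmarks: high control tunicamycin 10 µg/mL final, low control DMSO vehicle only; Schedule: 6 h compound exposure at 37 °C, 5% CO2; Evaluation: percent activation relative to tunicamycin reference.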
# UPR CHOP act: activators of apoptotic CHOP UPR arm, primary screen, cell-based, CHO-CHOP luciferase reporter, luminescence, uHTS; activation, % at 10 µM; AID 449763, 2010; 0.34% of 330,000 active; UPR activation; percent of tunicamycin response over DMSO baseline;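 active = at 10 µM dose, activation of 40% or more, normalized to positive control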;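 also: 100% = tunicamycin at 10 µg/mL and 0% = DMSO alone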
#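 System: CHO CHOP reporter cells. Amount: 500 cells per well. Buffer or medium: F12 medium, 10% FBS. Compound dosing: one dose, 10 µM in 0.5% DMSO. Incubation: 6 h compound exposure at 37 °C after overnight seeding. Technique: Steady-Glo luciferase luminescence. Benchmarks: tunicamycin and DMSO controls.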
# Beta2AR agonist: beta2AR agonists driving receptor internalization, primary screen, cell-based, FAP fluorogen, flow cytometry. Beta-2 adrenergic receptor (Homo sapiens), P07550. Am2.2-beta2AR cells. response, % (test concentration not listed). 0.43% of 340,000 active;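 active = response above a set limit, near 3 SD of response in nonfluorescent compounds, cut at about 42% in these data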
# Target sequence (P07550 whole entry, looked up): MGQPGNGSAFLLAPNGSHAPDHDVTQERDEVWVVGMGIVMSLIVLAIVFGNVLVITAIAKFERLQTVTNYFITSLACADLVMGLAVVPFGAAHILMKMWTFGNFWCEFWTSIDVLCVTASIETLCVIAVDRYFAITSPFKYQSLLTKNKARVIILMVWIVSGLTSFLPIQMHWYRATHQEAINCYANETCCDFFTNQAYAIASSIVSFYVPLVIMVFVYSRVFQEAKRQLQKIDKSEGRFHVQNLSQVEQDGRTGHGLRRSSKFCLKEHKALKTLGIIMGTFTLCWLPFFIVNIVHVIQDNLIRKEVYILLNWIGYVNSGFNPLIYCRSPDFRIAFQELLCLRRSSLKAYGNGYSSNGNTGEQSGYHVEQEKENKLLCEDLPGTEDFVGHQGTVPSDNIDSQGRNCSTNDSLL
# T cell modulator: modulators of CD8 T cell-vesicle binding, primary screen, mouse 2C CD8+ T cells, flow cytometry; 2C CD8+ T cell-vesicle binding; active compounds read low; response (vesicle binding), % at 7 µM; 0.068% of 330,000 active;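 active = response, share of CD8 T cells binding vesicles, and their 90th percentile fluorescence all below set limits, cut at about 80% in these data, passing the limit was not always enough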;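 also: values below 100% mean blocked vesicle binding to the CD8+ T cells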
#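 material = purified 2C TCR transgenic mouse naive CD8+ T cells | controls = Unloaded micro-vesicles (low), QL9 vesicles with 0.7% DMSO (high) | detection = cytometric PE anti-B7-1 and Alexa647 anti-CD8 signals after 1% paraformaldehyde fixation | incubation = binding step 1.5 h, 37 °C, antibody labelling 20 min, ice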
# B2AR ag CP1: beta2AR agonists via receptor internalization, confirmation, cell-based, FAP fluorogen, flow cytometry, single point, cherry pick 1; percent response (surface receptor), % at 10 µM; Am2.2-beta2AR cells, FAP surface receptor; active compounds read low; 25% of 1,100 active; AID 540358, 2011; shares compounds with Beta2AR agonist;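 active = surface receptor percent response at or below 58%, roughly 3 SD from nonfluorescent compounds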
# B2AR FAP counter: counter-screen for beta-2AR agonists: fluorescence in Am2.2 cells | shares compounds with Beta2AR agonist | FAP fluorogen flow cytometry, fluorescence counterscreen; active compounds read low | calls only at 10 µM | 1,100 tested, under 10 active;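 active = percent response below a set limit in fluorescence channel 1 and below 50% in channel 8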
# * marks the source's active call; other numbers are inactive results; i = inactive; / = no result shown. A selection: hits, their analogues and other compounds. The true share with any hit is near 1%.
SMILES,UPR XBP1 act,UPR CHOP act,Beta2AR agonist,T cell modulator,B2AR ag CP1,B2AR FAP counter
C[C@@H]1Cc2c(O)c(O)cc(O)c2C(=O)O1,-4.8,-1.9,0.8,59.2,/,/
COc1ccc(CN2CCC(Oc3ccc(C(=O)N4CCCC4)cc3)CC2)c(F)c1,-4.7,0.8,26.2,271.2,107.3,i
CCOC(=O)C1CCCN(C(=O)/C=C/c2ccccc2[N+](=O)[O-])C1 (stereo unspecified),0.7,1.2,-2.7,374.6,/,/
CC(=O)Oc1cc(C(=O)OCC(=O)NC23CC4CC(CC(C4)C2)C3)cc(OC(C)=O)c1OC(C)=O,/,/,15.7,/,/,/
O=C1NCN(c2ccccc2)C12CCN(CCCC(c1ccc(F)cc1)c1ccc(F)cc1)CC2,3.3,1.5,48.9*,111.0,81.9,i
CCCNC(C)C(=O)Nc1ccccc1C (stereo unspecified),-4.6,-2.2,-2.9,548.8,114.5,i
CC1(C)Cc2cccc(OCC(=O)Nc3cc(S(C)(=O)=O)ccc3Cl)c2O1,2.8,-0.5,4.4,430.1,/,/
CC(=O)c1nnn(-c2nc(N)nc(N(c3ccccc3)c3ccccc3)n2)c1C,-2.8,1.8,-9.6,328.8,/,/
COc1ccc(C(=O)Cn2c(C)nc([N+](=O)[O-])c2Br)cc1,-1.6,3.9,6.4,300.1,/,/
COc1cc(C#N)ccc1OCC(=O)Nc1ccc(C)c(S(=O)(=O)N2CCOCC2)c1,-3.2,-0.9,-1.9,254.6,/,/
Cc1ccc(C(=O)NCCN2C3=NC[C@H](Cc4ccc(O)cc4)N3C[C@H]2Cc2ccc(O)cc2)cc1Br,2.6,-0.7,-3.0,736.6,/,/
CCOC(=O)c1cc(NC(=O)N(C)C2CCCCC2)c(C)nc1C,1.6,-0.3,47.8*,339.9,106.3,i
Cc1nc([N+](=O)[O-])c(Br)n1Cc1ccc(Cl)c(Cl)c1,/,/,57.6*,/,95.6,i
CCC(NC(=O)c1cc(COc2ccc(C)nc2)on1)c1ccc(C)cc1 (stereo unspecified),-2.2,-1.1,-2.6,360.6,127.5,i
Cc1ccc(-n2ncc(C(=O)Nc3cc(Cl)cc(Cl)c3)c2C2CCNCC2)cc1C,/,/,56.4*,/,76.1,i
CCOC(=O)c1cnc2c(ccc3ccccc32)c1NCCCN(C)C,1.7,7.8,-1.2,349.9,/,/
Cc1ccc(OCC(O)Cn2c(=N)n(Cc3ccccc3)c3ccccc32)cc1 (stereo unspecified),1.4,-2.5,54.6*,180.3,16.9*,i
Clc1ccc(OCc2nnc(SCc3nc4ccccc4[nH]3)n2Cc2ccco2)cc1,-1.0,4.1,111.2*,185.6,38.5*,i
CCC(=O)Nc1ccc(C(=O)OCC(=O)c2ccc(C)c([N+](=O)[O-])c2)cc1,0.4,0.4,-7.0,556.4,/,/
Cc1ccc(NC(=O)C2(N(C(=O)Cn3nnnc3N)c3ccc(C)cc3)CCCCC2)cc1,-1.5,1.3,-0.6,235.5,/,/
COc1ccc(/C=C/c2nc3ccccc3c(=O)o2)cc1,-10.1,-8.7,7.9,319.9,/,/
CCc1ccccc1NC(=O)C1CC(c2ccc(OC)cc2)=NO1 (stereo unspecified),-1.5,0.8,-2.8,27.2,/,/
O=C(c1cccc(OC2CCN(Cc3ccc(F)cc3)CC2)c1)N1CCCC1,-3.0,-1.1,-6.8,/,/,/
CSc1ccc(CN2CCC(Oc3ccc(C(=O)N4CCCC4)cc3)CC2)cc1,-4.8,-0.5,51.1*,314.6,70.3,i
COc1ccc(OC)c(C(=O)NC(CC(N)=O)c2ccc(N3CCN(c4ccccn4)CC3)c([N+](=O)[O-])c2)c1 (stereo unspecified),-0.1,0.4,16.1,342.7,141.0,i
SMILES,UPR XBP1 act,UPR CHOP act,Beta2AR agonist,T cell modulator,B2AR ag CP1,B2AR FAP counter
COc1ccc(C[C@H]2CN3C(=NC[C@@H]3Cc3ccc(O)cc3)N2CCNC(=O)c2ccc(C)c(Br)c2)cc1,2.0,0.6,47.3*,/,94.0,i
Cc1cc(C)cc(C(=O)NC(CC(N)=O)c2ccc(N3CCN(c4ccccn4)CC3)c([N+](=O)[O-])c2)c1 (stereo unspecified),0.3,-0.5,67.8*,0.0,17.5*,i
CCn1c(COc2ccccc2)nnc1SCc1ccc(C#N)cc1,-3.9,-0.5,0.1,260.1,/,/
Cc1cc(S(=O)(=O)N2CCOCC2)ccc1OCC(=O)N1CCC(C(N)=O)CC1,5.7,-1.0,1.3,261.4,/,/
Cc1cc(C)nc(NS(=O)(=O)c2ccc(NC(=O)COc3ccccc3)cc2)n1,-1.3,-0.1,118.0*,747.9,122.4,i
O=C(CCCCCn1c(=O)[nH]c2ccsc2c1=O)NCc1ccc2c(c1)OCO2,-0.4,2.8,113.2*,517.4,26.3*,i
Cc1cccc(Nc2nc(NCc3ccco3)c3ccccc3n2)c1,/,/,38.7,368.5,/,/
Cc1ccc(NC(=O)CSc2ccc3nnc(CCNC(=O)c4ccccc4)n3n2)c(C)c1,2.2,-0.1,62.1*,220.0,111.0,i
Fc1ccc2c(c1)C(c1ccc(N3CCOCC3)cc1)=NNC(c1cccs1)=N2,-0.1,-0.5,-11.1,281.2,/,/
COc1ccc(CCNCC(O)Cn2c3ccccc3c3ccccc32)cc1OC (stereo unspecified),8.8,-0.9,47.6*,243.2,53.0*,i
Cc1ccc(Nc2nc(-c3ccc(F)cc3)cs2)nc1,-2.5,5.0,-1.6,148.1,/,/
O=C(CCn1c(=O)[nH]c2ccsc2c1=O)NCc1ccc(F)cc1,2.3,2.2,-6.7,97.8,94.7,i
Cc1ccc([N+](=O)[O-])cc1N=Nc1c(-c2ccc([N+](=O)[O-])cc2)[nH]n(C(N)=S)c1=O,/,/,19.5,/,101.5,i
N#CC(C(=S)Nc1ccccc1)c1nc2ccccc2[nH]1 (stereo unspecified),8.2,38.4,-6.5,i,131.2,i
Cc1noc(C)c1S(=O)(=O)N1CCC(C(=O)N2CCC(C)CC2)CC1,-1.9,-0.4,-1.6,139.5,/,/
NC(=S)n1[nH]c(-c2ccc([N+](=O)[O-])cc2)c(N=Nc2ccc(Cl)cc2)c1=O,/,/,2.4,/,103.3,i
CC1CCN(S(=O)(=O)c2ccc(NC(=O)c3ccccc3F)cc2)CC1,-0.4,1.1,1.0,322.8,/,/
C/C=C(/C(=C/C)c1ccc(O)cc1)c1ccc(O)cc1,-7.3,-0.9,-14.6,511.6,108.3,i
COc1ccc(NC(=O)c2ccc3c(c2)C(=O)N(CC2CCCO2)C3=O)cc1O (stereo unspecified),-2.3,1.8,-0.3,209.2,/,/
CCCC(=O)Nc1c(-c2ccccc2)c(=O)c(C)nn1-c1ccc(Cl)cc1,0.6,1.0,-0.6,128.3,/,/
O=C(CN(c1ccc(F)cc1)S(=O)(=O)c1ccc2c(c1)OCCO2)Nc1cccnc1,-3.9,-0.4,0.4,35.0,/,/

# Screening data (PubChem)
